Measured values taken from ChEMBL document CHEMBL2417507, “Synthesis and bioevaluation of some new isoniazid derivatives” (Bioorg Med Chem, 2013).
In brackets after ≈: the same amount, converted by molar mass. Activity calls are given as the source filed them. The rule behind the calls is not given here.

How the values were obtained:
HCT-8 [1] = experiment: Decrease in NAT2 gene expression in human HCT8 cells at 25 ug/mL after 24 hrs by RT-PCR analysis; type: ADME, cell-based; settings: hct-8, 24 h
[2] = test system: Radical scavenging activity; experiment: Antioxidant activity assessed as DPPH radical scavenging activity at 0.1 mg/mL after 30 mins under dark conditions by spectrophotometric analysis relative to control; type: functional
Summary of the method: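 Compounds dissolved in methanol at 0.1 mg/mL; 0.2 mL mixed with 1.8 mL of 2 × 10^-4 M DPPH in methanol and kept in the dark 30 min. Absorbance read at 517 nm. The blank was DPPH plus methanol. TAC (%) = (Abs initial − Abs 30 min)/Abs initial × 100.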

Pseudomonas putida = experiment: Antibacterial activity against Pseudomonas putida 160 assessed as growth inhibition at 1 mg/mL after 24 hrs by agar-disk diffusion technique; type: functional, organism-based
Summary of the method: (§1)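 Agar-disk diffusion, adapted: plates seeded with 0.5 McFarland suspension prepared from 24 h cultures; 5 µL of a 1 mg/mL compound solution spotted onto the seeded solid medium; incubated 24 h at 37 °C. Stocks made in DMSO.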

Klebsiella pneumoniae = experiment: Antibacterial activity against Klebsiella pneumoniae 1756 assessed as growth inhibition at 1 mg/mL after 24 hrs by agar-disk diffusion technique; type: functional, organism-based; summary of the method: as §1
HCT-8 [3] = experiment: Cytotoxicity against human HCT8 cells at 50 ug/mL after 24 hrs by trypan blue exclusion assay; type: cell-based; settings: hct-8, 24 h
Summary of the method: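 HCT8 cells (3 × 10^5 per 3.5-cm well) treated 24 h, then trypsinised, spun and resuspended in PBS. Suspension mixed 1:1 with 0.4% trypan blue for 1 min and viable/non-viable cells counted on a haemocytometer. Each experiment repeated three times.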

HCT-8 [4] = experiment: Cell cycle arrest in human HCT8 cells assessed as accumulation at G2/M phase at 25 ug/mL after 24 hrs by propidium iodide staining-based flow cytometric analysis (reference value: 13.83%); type: ADME; settings: hct-8, 24 h
Proteus mirabilis = experiment: Antibacterial activity against Proteus mirabilis 1751 assessed as growth inhibition at 1 mg/mL after 24 hrs by agar-disk diffusion technique; type: functional, organism-based; summary of the method: as §1
Acinetobacter baumannii [5] = experiment: Antibacterial activity against Acinetobacter baumannii 136 assessed as growth inhibition at 1 mg/mL after 24 hrs by agar-disk diffusion technique; type: functional, organism-based; summary of the method: as §1
[6] = Induction of apoptosis in human HCT8 cells assessed as viable cells at 50 ug/mL after 24 hrs by Annexin V-FITC and propidium iodide staining-based flow cytometric analysis (reference value: 87.7%); type: cell-based, HCT-8; settings: read-out: Activity
HCT-8 [7] = experiment: Cell cycle arrest in human HCT8 cells assessed as accumulation at G0/G1 phase at 25 ug/mL after 24 hrs by propidium iodide staining-based flow cytometric analysis (reference value: 46.43%); type: ADME; settings: hct-8, 24 h
HCT-8 [8] = experiment: Induction of apoptosis in human HCT8 cells assessed as necrotic cells at 50 ug/mL after 24 hrs by Annexin V-FITC and propidium iodide staining-based flow cytometric analysis (reference value: 7.73%); type: cell-based; settings: hct-8, 24 h
Morganella morganii = experiment: Antibacterial activity against Morganella morganii 2810 assessed as growth inhibition at 1 mg/mL after 24 hrs by agar-disk diffusion technique; type: functional, organism-based; summary of the method: as §1
Pseudomonas aeruginosa [9] = experiment: Antibacterial activity against Pseudomonas aeruginosa ATCC 27853 assessed as growth inhibition at 1 mg/mL after 24 hrs by agar-disk diffusion technique; type: functional, organism-based; summary of the method: as §1
HCT-8 [10] = experiment: Cell cycle arrest in human HCT8 cells assessed as accumulation at S phase at 25 ug/mL after 24 hrs by propidium iodide staining-based flow cytometric analysis (reference value: 39.43%); type: ADME; settings: hct-8, 24 h
Acinetobacter baumannii [11] = experiment: Antibacterial activity against Acinetobacter baumannii 247 assessed as growth inhibition at 1 mg/mL after 24 hrs by agar-disk diffusion technique; type: functional, organism-based; summary of the method: as §1
Staphylococcus aureus = experiment: Antibacterial activity against Staphylococcus aureus assessed as growth inhibition at 1 mg/mL after 24 hrs by agar-disk diffusion technique; type: functional, organism-based; summary of the method: as §1
Acinetobacter baumannii [12] = experiment: Antibacterial activity against Acinetobacter baumannii 125 assessed as growth inhibition at 1 mg/mL after 24 hrs by agar-disk diffusion technique; type: functional, organism-based; summary of the method: as §1
Acinetobacter baumannii [13] = experiment: Antibacterial activity against Acinetobacter baumannii 135 assessed as growth inhibition at 1 mg/mL after 24 hrs by agar-disk diffusion technique; type: functional, organism-based; summary of the method: as §1
HCT-8 [14] = experiment: Induction of apoptosis in human HCT8 cells assessed as late apoptotic cells at 50 ug/mL after 24 hrs by Annexin V-FITC and propidium iodide staining-based flow cytometric analysis (reference value: 2.97%); type: cell-based; settings: hct-8, 24 h
HCT-8 [15] = experiment: Induction of apoptosis in human HCT8 cells assessed as early apoptotic cells at 50 ug/mL after 24 hrs by Annexin V-FITC and propidium iodide staining-based flow cytometric analysis (reference value: 1.57%); type: cell-based; settings: hct-8, 24 h
Escherichia coli = experiment: Antibacterial activity against Escherichia coli 1777 assessed as growth inhibition at 1 mg/mL after 24 hrs by agar-disk diffusion technique; type: functional, organism-based; summary of the method: as §1
HCT-8 [16] = experiment: Increase in NAT2 gene expression in human HCT8 cells at 50 ug/mL after 24 hrs by RT-PCR analysis; type: ADME, cell-based; settings: hct-8, 24 h
[17] = test system: Mycobacterium tuberculosis; experiment: Antimycobacterial activity against Mycobacterium tuberculosis after 8 days by micro plate Alamar Blue assay; type: functional; settings: 192 h
Summary of the method: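 Clinical M. tuberculosis strain grown in Middlebrook 7H9 broth. Compounds were dissolved in DMSO and serially diluted twofold on the plate, final 25 to 0.012 µg/mL. Plates were sealed and held 8 days at 37 °C. Alamar Blue with 10% Tween 80 (1:1) was then added for another 24 h at 37 °C. MIC was the lowest concentration preventing the blue-to-pink change.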

HCT-8 [18] = experiment: Increase in NAT1 gene expression in human HCT8 cells at 50 ug/mL after 24 hrs by RT-PCR analysis; type: ADME, cell-based; settings: hct-8, 24 h
HCT-8 [19] = experiment: Cell cycle arrest in human HCT8 cells assessed as accumulation at G0/G1 phase at 50 ug/mL after 24 hrs by propidium iodide staining-based flow cytometric analysis (reference value: 46.43%); type: ADME; settings: hct-8, 24 h
HCT-8 [20] = experiment: Cell cycle arrest in human HCT8 cells assessed as accumulation at G2/M phase at 50 ug/mL after 24 hrs by propidium iodide staining-based flow cytometric analysis (reference value: 13.83%); type: ADME; settings: hct-8, 24 h
Enterobacter cloacae = experiment: Antibacterial activity against Enterobacter cloacae 1845 assessed as growth inhibition at 1 mg/mL after 24 hrs by agar-disk diffusion technique; type: functional, organism-based; summary of the method: as §1
Pseudomonas aeruginosa [21] = experiment: Antibacterial activity against Pseudomonas aeruginosa 1144 assessed as growth inhibition at 1 mg/mL after 24 hrs by agar-disk diffusion technique; type: functional, organism-based; summary of the method: as §1
HCT-8 [22] = experiment: Cell cycle arrest in human HCT8 cells assessed as accumulation at S phase at 50 ug/mL after 24 hrs by propidium iodide staining-based flow cytometric analysis (reference value: 39.43%); type: ADME; settings: hct-8, 24 h
Pseudomonas aeruginosa [23] = experiment: Antibacterial activity against Pseudomonas aeruginosa 165 assessed as growth inhibition at 1 mg/mL after 24 hrs by agar-disk diffusion technique; type: functional, organism-based; summary of the method: as §1
Staphylococcus hominis = experiment: Antibacterial activity against Staphylococcus hominis 1813 assessed as growth inhibition at 1 mg/mL after 24 hrs by agar-disk diffusion technique; type: functional, organism-based; summary of the method: as §1
Acinetobacter baumannii [24] = experiment: Antibacterial activity against Acinetobacter baumannii 192 assessed as growth inhibition at 1 mg/mL after 24 hrs by agar-disk diffusion technique; type: functional, organism-based; summary of the method: as §1

| Compound | TAC [2] | growth inhibition (GI) (Pseudomonas putida) | growth inhibition (GI) (Klebsiella pneumoniae) | growth inhibition (GI) (Proteus mirabilis) | growth inhibition (GI) (Acinetobacter baumannii [5]) | viability at 24 h, 50 ug/mL [6] | Activity (HCT-8 [8]) | growth inhibition (GI) (Morganella morganii) | growth inhibition (GI) (Pseudomonas aeruginosa [9]) | growth inhibition (GI) (Acinetobacter baumannii [11]) | growth inhibition (GI) (Staphylococcus aureus) | growth inhibition (GI) (Acinetobacter baumannii [13]) | Activity (HCT-8 [14]) | Activity (HCT-8 [15]) | Activity (HCT-8 [16]) | MIC [17] | Activity (HCT-8 [18]) | Activity (HCT-8 [19]) | Activity (HCT-8 [20]) | growth inhibition (GI) (Enterobacter cloacae) | also measured |
| --- | --- | --- | --- | --- | --- | --- | --- | --- | --- | --- | --- | --- | --- | --- | --- | --- | --- | --- | --- | --- | --- |
| NC(=S)/C=C/c1ccc(Cl)cc1 | 15.7% | Active | inactive | inactive | Active | 18.7% | 24.9% | inactive | inactive | inactive | Active | Active | 33.7% | 22.7% |  |  |  |  |  |  | Activity (HCT-8 [1]): Toxic; Activity (HCT-8 [3]): Toxic; Activity (HCT-8 [4]): 13.01%; Activity (HCT-8 [7]): 31.35%; Activity (HCT-8 [10]): 56.31%; growth inhibition (GI) (Acinetobacter baumannii [12]): inactive |
| CCOc1ccc(/C=C/C(N)(S)NNC(=O)c2ccncc2)cc1 (stereo not drawn) | 25.7% | Active | inactive |  | Active | 44.2% | 28.3% | inactive | inactive |  |  | Active | 21.6% | 5.81% | Toxic | 0.781 µg/mL (≈ 2.27 µM) | Toxic | 58.14% | 17.5% | inactive | growth inhibition (GI) (Escherichia coli): inactive; growth inhibition (GI) (Pseudomonas aeruginosa [21]): Active; Activity (HCT-8 [22]): 22.43% |
| Cc1ccc(/C=C/C(N)(S)NNC(=O)c2ccncc2)cc1 (stereo not drawn) | 12.5% | Active |  | inactive | Active | 54.3% | 28.5% |  | inactive | inactive | Active | Active | 16% | 1.16% | Toxic | 0.781 µg/mL (≈ 2.48 µM) | Toxic | 72.35% | 11.15% | Active | growth inhibition (GI) (Pseudomonas aeruginosa [23]): Active; growth inhibition (GI) (Staphylococcus hominis): Active; growth inhibition (GI) (Acinetobacter baumannii [24]): inactive; growth inhibition (GI) (Pseudomonas aeruginosa [21]): Active; Activity (HCT-8 [22]): 13.1% |
